Reference: ChEMBL document CHEMBL1138222, “9-Benzylidene-naphtho[2,3-b]thiophen-4-ones as novel antimicrotubule agents-synthesis, antiproliferative activity, and inhibition of tubulin polymerization” (J Med Chem, 2006)
Activity calls are given as the source filed them. The rule behind the calls is not given here.

Columns and labels:
[1] = Cell cycle arrest in KB/HeLa cells by accumulation at S phase at 31.6 nM; type: functional, cell-based; conditions: Homo sapiens
Procedure, shortened: (§1)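 Subconfluent KB/HeLa cells were treated with a concentration series for 24 h at 37 °C, then detached and fixed in 70% ethanol. DNA was stained with propidium iodide alongside RNase digestion and measured by flow cytometry. Phase fractions came from cell-cycle modelling software, and IC50 from nonlinear regression.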

[2] = Cell cycle arrest in KB/HeLa cells by accumulation at S phase at 100 nM; type: functional, cell-based; conditions: Homo sapiens; procedure, shortened: as §1
[3] = Cell cycle arrest in KB/HeLa cells by accumulation at S phase at 316 nM; type: functional, cell-based; conditions: Homo sapiens; procedure, shortened: as §1
[4] = Cell cycle arrest in KB/HeLa cells by accumulation at G2/M phase at 0.1 nM; type: functional, cell-based; conditions: Homo sapiens; procedure, shortened: as §1
[5] = Cell cycle arrest in KB/HeLa cells by accumulation at G2/M phase at 0.3 nM; type: functional, cell-based; conditions: Homo sapiens; procedure, shortened: as §1
[6] = Cell cycle arrest in KB/HeLa cells by accumulation at G2/M phase at 1 nM; type: functional, cell-based; conditions: Homo sapiens; procedure, shortened: as §1
[7] = Cell cycle arrest in KB/HeLa cells by accumulation at G2/M phase at 3.16 nM; type: functional, cell-based; conditions: Homo sapiens
[8] = Cell cycle arrest in KB/HeLa cells by accumulation at G2/M phase at 10 nM; type: functional, cell-based; conditions: Homo sapiens; procedure, shortened: as §1
[9] = Cell cycle arrest in KB/HeLa cells by accumulation at G2/M phase at 31.6 nM; type: functional, cell-based; conditions: Homo sapiens; procedure, shortened: as §1
[10] = Cell cycle arrest in KB/HeLa cells by accumulation at G2/M phase at 100 nM; type: functional, cell-based; conditions: Homo sapiens; procedure, shortened: as §1
[11] = Cell cycle arrest in KB/HeLa cells by accumulation at G2/M phase at 316 nM; type: functional, cell-based; conditions: Homo sapiens; procedure, shortened: as §1
[12] = Cell cycle arrest in KB/HeLa cells by accumulation at G1 phase at 0.1 nM; type: functional, cell-based; conditions: Homo sapiens; procedure, shortened: as §1
[13] = Cell cycle arrest in KB/HeLa cells by accumulation at G1 phase at 0.3 nM; type: functional, cell-based; conditions: Homo sapiens; procedure, shortened: as §1
[14] = Cell cycle arrest in KB/HeLa cells by accumulation at G1 phase at 1 nM; type: functional, cell-based; conditions: Homo sapiens; procedure, shortened: as §1
[15] = Cell cycle arrest in KB/HeLa cells by accumulation at G1 phase at 3.16 nM; type: functional, cell-based; conditions: Homo sapiens; procedure, shortened: as §1
[16] = Cell cycle arrest in KB/HeLa cells by accumulation at G1 phase at 10 nM; type: functional, cell-based; conditions: Homo sapiens; procedure, shortened: as §1
[17] = Cell cycle arrest in KB/HeLa cells by accumulation at G1 phase at 31.6 nM; type: functional, cell-based; conditions: Homo sapiens; procedure, shortened: as §1
[18] = Cell cycle arrest in KB/HeLa cells by accumulation at G1 phase at 100 nM; type: functional, cell-based; conditions: Homo sapiens; procedure, shortened: as §1
[19] = Cell cycle arrest in KB/HeLa cells by accumulation at G1 phase at 316 nM; type: functional, cell-based; conditions: Homo sapiens; procedure, shortened: as §1
K562 [20] = assay: Antiproliferative activity against human K562 cell line; type: functional, cell-based
[21] = Cell cycle arrest in KB/HeLa cells by accumulation at G2/M phase; type: functional, cell-based; conditions: Homo sapiens; procedure, shortened: as §1
K562 [22] = assay: Cell cycle arrest in K562 cells by accumulation at G2/M phase at 0.03 uM; type: functional, Homo sapiens
Procedure, shortened: (§2)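 K562 leukaemia cells were exposed to compound for 24 h at 37 °C, pelleted, and washed in PBS. They were fixed in ice-cold 70% ethanol for 30 min at 4 °C. Staining was 30 min in the dark with propidium iodide (0.2 mg/mL) plus RNase (2 mg/mL) in PBS. DNA content was measured by flow cytometry with 488 nm argon laser excitation.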

K562 [23] = assay: Cell cycle arrest in K562 cells by accumulation at G2/M phase at 0.06 uM; type: functional, Homo sapiens; procedure, shortened: as §2
K562 [24] = assay: Cell cycle arrest in K562 cells by accumulation at G2/M phase at 0.1 uM; type: functional, Homo sapiens; procedure, shortened: as §2
Tubulin (Homo sapiens) [25] = target: T1, Tubulin (Homo sapiens) (UniProt P68371+Q9H4B7+P0DPH7+P68366+Q13509+Q71U36+P04350+Q3ZCM7+P07437+P68363+Q9BQE3+Q6PEY2+Q13885+Q9BVA1+Q9BUF5); assay: Displacement of [3H]colchicine from tubulin by SPA assay; type: protein-complex assay
Tubulin (Homo sapiens) [26] = target: T1, Tubulin (Homo sapiens); assay: Displacement of [3H]paclitaxel from tubulin by SPA assay; type: protein-complex assay
P388 [27] = assay: Inhibition of P388 cells growth subcutaneously implanted in CD2F1 mouse at 25 mg/kg, ip after 7 days; type: functional, organism-based; design: dose 25 mg/kg
Procedure, shortened: (§3)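 Female CD2F1 mice aged 5-6 weeks received ~1 mm3 P388 tumour fragments subcutaneously on day 0. Dosing was intraperitoneal at 0.1 mL/10 g on days 5, 12 and 19, at 100, 50 or 25 mg/kg; controls received DMSO vehicle. Body weight and subcutaneous tumour growth were recorded three times per week.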

P388 [28] = assay: Inhibition of P388 cells growth subcutaneously implanted in CD2F1 mouse at 50 mg/kg, ip between 9 to 14 days; type: functional, organism-based; design: dose 50 mg/kg; procedure, shortened: as §3
Tubulin = Tubulin (Sus scrofa, UniProt P02554+P02550); assay: Inhibition of tubulin polymerization in porcine brain
[29] = Antiproliferative activity against KB/HeLa cells by XTT assay after 48 hrs; type: functional, cell-based; conditions: Homo sapiens
Procedure, shortened: (§4)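 Tumour cell lines were seeded at 1 × 10^3 to 8 × 10^4 cells/well for logarithmic growth and exposed to a concentration series for 48 h. Proliferation was read as cellular metabolic activity by XTT. IC50 came from dose-response curves by nonlinear regression, with at least two replicates.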

SK-OV-3 = assay: Antiproliferative activity against SKOV3 cells by XTT assay after 48 hrs; type: functional, cell-based; conditions: Homo sapiens, SK-OV-3, 48 h; procedure, shortened: as §4
SF-268 = assay: Antiproliferative activity against SF268 cells by XTT assay after 48 hrs; type: functional, cell-based; conditions: Homo sapiens, SF-268, 48 h; procedure, shortened: as §4
NCI-H460 = assay: Antiproliferative activity against NCI-H460 cells by XTT assay after 48 hrs; type: functional, cell-based; conditions: Homo sapiens, NCI-H460, 48 h; procedure, shortened: as §4
RKO [30] = assay: Antiproliferative activity against RKO cells with ectopic-induced p27kip1-expression by XTT assay after 48 hrs; type: functional, cell-based; conditions: Homo sapiens
Procedure, shortened: (§5)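 RKO colon adenocarcinoma cells carry an ecdysone-inducible p27kip1 vector. On day 1 they were plated with 3 µM ponasterone A (induced, 2 × 10^4 cells/well) or without it (not induced, 6 × 10^3 cells/well) and held 24 h at 37 °C. Compound or DMSO control was then added for 48 h at 37 °C, followed by a standard XTT read-out.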

RKO [31] = assay: Antiproliferative activity against RKO cells by XTT assay after 48 hrs; type: functional, cell-based; conditions: Homo sapiens; procedure, shortened: as §5
MDR = assay: Antiproliferative activity against LT12 MDR cells by XTT assay after 48 hrs; type: functional, cell-based; conditions: Rattus norvegicus; procedure, shortened: as §4
L1210 [32] = assay: Antiproliferative activity against L1210 cells by XTT assay after 48 hrs; type: functional, cell-based; conditions: Mus musculus, L1210, 48 h; procedure, shortened: as §4
L1210 [33] = assay: Antiproliferative activity against L1210 VCR cells by XTT assay after 48 hrs; type: functional, cell-based; conditions: Mus musculus, L1210, 48 h; procedure, shortened: as §4
P388 [34] = assay: Antiproliferative activity against P388 cells by XTT assay after 48 hrs; type: functional, cell-based; conditions: Mus musculus, P388, 48 h; procedure, shortened: as §4
P388 [35] = assay: Antiproliferative activity against P388 ADR cells by XTT assay after 48 hrs; type: functional, cell-based; conditions: Mus musculus, P388, 48 h; procedure, shortened: as §4
Mus musculus [36] = assay: Increase in survival of CD2F1 mouse subcutaneously implanted with P388 cells at 100 mg/kg after 21 days; type: functional; conditions: route intraperitoneal
Mus musculus [37] = assay: Increase in survival of CD2F1 mouse subcutaneously implanted with P388 cells at 50 mg/kg after 21 days; type: functional; conditions: route intraperitoneal
Mus musculus [38] = assay: Increase in survival of CD2F1 mouse subcutaneously implanted with P388 cells at 25 mg/kg after 21 days; type: functional; conditions: route intraperitoneal
[39] = Cell cycle arrest in KB/HeLa cells by accumulation at S phase at 0.1 nM; type: functional, cell-based; conditions: Homo sapiens; procedure, shortened: as §1
[40] = Cell cycle arrest in KB/HeLa cells by accumulation at S phase at 0.3 nM; type: functional, cell-based; conditions: Homo sapiens; procedure, shortened: as §1
[41] = Cell cycle arrest in KB/HeLa cells by accumulation at S phase at 1 nM; type: functional, cell-based; conditions: Homo sapiens; procedure, shortened: as §1
[42] = Cell cycle arrest in KB/HeLa cells by accumulation at S phase at 3.16 nM; type: functional, cell-based; conditions: Homo sapiens; procedure, shortened: as §1
[43] = Cell cycle arrest in KB/HeLa cells by accumulation at S phase at 10 nM; type: functional, cell-based; conditions: Homo sapiens; procedure, shortened: as §1
cells = conditions: Rattus norvegicus, LT12, 48 h

Q: Which results are given for `COc1cc(/C=C2/c3ccccc3C(=O)c3ccsc32)cc(OC)c1O`?
A: Activity [1]: 26%; Activity [2]: 16.2%; Activity [3]: 9.8%; Activity [4]: 9.7%; Activity [5]: 9.1%; Activity [6]: 8.4%; Activity [7]: 9.2%; Activity [8]: 8.8%; Activity [9]: 8.6%; Activity [10]: 52.2%; Activity [11]: 89.5%; Activity [12]: 65.8%; Activity [13]: 65.6%; Activity [14]: 65.7%; Activity [15]: 66.3%; Activity [16]: 64.8%; Activity [17]: 65.4%; Activity [18]: 31.7%; Activity [19]: 0.8%; IC50 (K562 [20]): 50 nM; EC50 [21]: 98 nM; Activity (K562 [22]): 23%; Activity (K562 [23]): 55%; Activity (K562 [24]): 72%; Activity (Tubulin (Homo sapiens) [25]): 0.27 µM; Activity (Tubulin (Homo sapiens) [26]): inactive; Activity (P388 [27]): Active; Activity (P388 [28]): Active; IC50 (Tubulin): 380 nM; IC50 [29]: 50 nM; IC50 (SK-OV-3): 70 nM; IC50 (SF-268): 70 nM; IC50 (NCI-H460): 50 nM; IC50 (RKO [30]): > 9000 nM; IC50 (RKO [31]): 30 nM; IC50 (MDR): 170 nM; IC50 (L1210 [32]): 340 nM; IC50 (L1210 [33]): 680 nM; IC50 (P388 [34]): 50 nM; IC50 (P388 [35]): 220 nM; Activity (Mus musculus [36]): 106%; Activity (Mus musculus [37]): 111%; Activity (Mus musculus [38]): 83%; Activity [39]: 24.6%; Activity [40]: 25.3%; Activity [41]: 25.9%; Activity [42]: 24.5%; Activity [43]: 26.5%; IC50 (cells): 130 nM
